SR-BI uptake up: SR-BI HDL lipid transfer activation | 320,000 tested, 0.096% active | CHO ldlA[mSR-BI] cells, DiI-HDL uptake fluorescence, 3 h; 100 = double the neutral-control signal | activation, % at 12.5 µM;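 active = mean replicate activation of at least 60% and every replicate at or above 60%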
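Material: SR-BI-overexpressing, LDLR-lacking CHO cells | Dosing: Single compound concentration, delivered by pin transfer | Probe or stimulus: Labelled HDL, 10 µg/mL | Signal: Bottom-read cell fluorescence after medium removal, ex 550/em 595 nm | Schedule: 3 h, 37 °C | Evaluation: HDL uptake via cellular fluorescence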
Lipid droplet: hepatic lipid droplet formation modulation; AML12 mouse hepatocytes, oleate lipid droplets, BODIPY imaging; inhibition, % at 6.5 µM; 240,000 tested, 0.4% active; AID 1656;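 active = lipid droplet intensity inhibited by at least 50%, with more than 500 cells counted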
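Material: mouse AML12 hepatocyte cell line, fixed after treatment; Timing: compound with oleate, overnight; Technique: high-content imaging of BODIPY-stained droplets and DAPI nuclei; Probe or stimulus: oleate, 100 µM final; Dosing: compound at 6.5 µM only.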
SR-BI DiI inh: inhibitors of mouse SR-BI mediated HDL lipid uptake | ldlA[mSR-BI] CHO cells, DiI-HDL uptake fluorescence, 3 h | Q61009 | inhibition, % at 12.5 µM | 320,000 tested, 0.96% active | AID 488896;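 active = mean replicate inhibition of at least 70% and a set share of replicates each scoring 70 or more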
AHR act: human AHR activation; AHR-responsive luciferase reporter cells, luminescence; activation, % at 5 µM; 320,000 tested, 2.5% active; AID 2796; in the data active = activation above about 47%
Target sequence (P35869 whole entry, looked up): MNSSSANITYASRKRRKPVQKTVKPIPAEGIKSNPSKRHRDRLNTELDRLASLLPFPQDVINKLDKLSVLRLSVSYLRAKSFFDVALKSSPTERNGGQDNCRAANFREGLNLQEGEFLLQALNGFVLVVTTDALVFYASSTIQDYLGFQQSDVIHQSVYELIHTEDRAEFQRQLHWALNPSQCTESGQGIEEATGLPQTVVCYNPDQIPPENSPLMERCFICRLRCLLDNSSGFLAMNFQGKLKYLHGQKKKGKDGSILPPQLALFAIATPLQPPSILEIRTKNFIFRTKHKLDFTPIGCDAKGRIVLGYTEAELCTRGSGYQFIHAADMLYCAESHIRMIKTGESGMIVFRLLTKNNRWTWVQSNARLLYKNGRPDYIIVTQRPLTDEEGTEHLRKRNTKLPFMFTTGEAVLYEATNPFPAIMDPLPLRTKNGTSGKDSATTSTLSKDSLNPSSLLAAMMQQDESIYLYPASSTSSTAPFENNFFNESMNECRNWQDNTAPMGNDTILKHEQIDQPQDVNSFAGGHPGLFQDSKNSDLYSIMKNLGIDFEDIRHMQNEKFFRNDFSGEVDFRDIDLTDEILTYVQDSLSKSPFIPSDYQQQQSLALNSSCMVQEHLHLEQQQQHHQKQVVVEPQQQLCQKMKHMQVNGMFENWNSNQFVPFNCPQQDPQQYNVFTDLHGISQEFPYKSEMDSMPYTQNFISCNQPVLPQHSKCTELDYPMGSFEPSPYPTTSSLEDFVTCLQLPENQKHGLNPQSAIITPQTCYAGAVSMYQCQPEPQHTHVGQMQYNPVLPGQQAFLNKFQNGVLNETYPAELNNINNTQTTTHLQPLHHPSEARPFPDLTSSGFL
CR mimetic SO: lowers age-related superoxide in aged yeast cells; 330,000 tested, 0.18% active; S. cerevisiae aged cells, superoxide DHE fluorescence; hits give low values; superoxide response (% of plate mean), % at 10 µM;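 active = superoxide response under a set limit, about three screen SD below normal, cut at about 65% in these data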;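 note: yeast aged for seven days with compound at 30 °C before DHE staining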
SMARCA2 activ: activators of SMARCA2 function; MG213 cells, MMTV-luciferase reporter, dexamethasone, overnight; activation, % at 9.1 µM; 370,000 tested, 1% active; AID 652017; in the data active = activation above about 7.8%
Each line names hits and unclear results; the compound was inactive in the other large screens; ! = not active in a repeat. Sampled rows, rich in hits. Any-hit rate of the full collection: about 4.3%.

CCc1c(C)sc(NC(=S)Nc2cccnc2)c1C(=O)OC	AHR act 76
O=C(NC1CCCC1)C(c1ccc(Cl)cc1)N1CCOCC1 (configuration not stated)	none (no result: SR-BI uptake up, SR-BI DiI inh)
CC(=O)C1=C(C)NC(SCC(=O)c2ccc(Cl)cc2Cl)=C(C#N)C1c1ccco1 (configuration not stated)	AHR act 107 (no result: Lipid droplet)
COC(=O)c1c(NC(=S)Nc2ccccc2Cl)sc(C)c1C	SR-BI DiI inh 75 (no result: Lipid droplet, SMARCA2 activ)
Cc1ccc(-c2nc3ccccn3c2C=O)cc1	none
Cn1cc(C(=O)C(=O)N2CCc3ccccc32)c2ccccc21	AHR act 63
COc1ccc(NC(=O)c2ccc(CNc3c(NC4CCCCC4)c(=O)c3=O)cc2)cc1OC	SR-BI DiI inh 78! (no result: Lipid droplet)
COc1ccc2oc(C)c(C(=O)c3ccccc3)c2c1	none (no result: SR-BI uptake up, Lipid droplet, SR-BI DiI inh)
CCOC(=O)/C(=C\C=C1/Sc2ccccc2N1CC)C(C)=O	AHR act 53
CCN(CC)C(=O)c1cn(C)c(=O)c2cc(OC)c(OC)cc12	none
COc1ccc(/C=N/Nc2nncc3ccccc23)cc1	AHR act 48, SMARCA2 activ 8.5
CCCCOn1c(C)c(C(C)=O)c2c3no[n+]([O-])c3ccc21	SR-BI DiI inh 78
Cc1ccc2c(c1)N(CCCC(=O)N(C)Cc1ccc(F)cc1)C(=O)CO2	none (no result: SR-BI uptake up, Lipid droplet, SR-BI DiI inh, AHR act, CR mimetic SO)
CC(C)(C)c1ccc(-c2cc(NC(=O)Cc3c[nH]c4ccccc34)ccc2Nc2cccnc2)cc1	none (no result: SR-BI uptake up, Lipid droplet, SR-BI DiI inh, AHR act, CR mimetic SO)
Cc1cc(C)nc(NC(=NCCc2c[nH]c3ccccc23)NC(=O)c2ccco2)n1	SR-BI DiI inh 71 (no result: Lipid droplet)
CCCCN1C(=O)C(CC(=O)NCCCN(C)C)CC(C(=O)N(CC)CC)=C1C (configuration not stated)	none (no result: SR-BI uptake up, Lipid droplet, SR-BI DiI inh, AHR act, CR mimetic SO)
Brc1ccc2nc(-c3ccc(CN4CCC5(CC4)CNc4ccccc45)cc3)c(-c3ccccc3)nc2c1	none (no result: SR-BI uptake up, Lipid droplet, SR-BI DiI inh, AHR act, CR mimetic SO)
COc1cc(C(=O)NC(=S)NNC(=O)c2cnccn2)cc(OC)c1OC	none
CC(=O)C1=C(C)NC(SCC(=O)c2ccccc2)=C(C#N)C1c1ccco1 (configuration not stated)	AHR act 107 (no result: SR-BI uptake up, Lipid droplet, SR-BI DiI inh, SMARCA2 activ)
COc1ccc(NC(=O)/C(C#N)=C/c2ccc(OCCN3CCOCC3)c(OC)c2)c(OC)c1	SR-BI DiI inh 75 (no result: SMARCA2 activ)
COc1cccc(/C=N/Nc2nc3ccccc3n3cnnc23)c1	AHR act 58
OCCCn1c(CCNc2nc(-c3ccc(Cl)cc3)cs2)nc2cc(C(F)(F)F)ccc21	none (no result: Lipid droplet)
O=C(Nc1nc(-c2ccc(F)c(F)c2)cs1)c1cnccn1	none (no result: SR-BI uptake up, SR-BI DiI inh)
COc1ccc(NC(=O)c2c[nH]c(=O)n(-c3ccc(C)c(C)c3)c2=O)cc1OC	none
CN(C)/C=C(/C#N)C(=O)c1cccc(Oc2ccc(C(C)(C)C)cc2)c1	SR-BI DiI inh 71
NC(=S)NN=C(c1ccccc1)c1ccccc1	none
CCOC(=O)c1c(C)n(OCc2ccccc2)c2ccc3c(no[n+]3[O-])c12	SR-BI DiI inh 86
CCOC(=O)C1CCCN(C2=C(NS(=O)(=O)c3ccc(Br)cc3)C(=O)c3ccccc3C2=O)C1 (configuration not stated)	none
CCN1C[C@@H]2[C@@H]3C(=O)N(Cc4ccccc4)C(=O)[C@@H]3[C@](CC)(C1=O)N2C(=O)c1ccc(Cl)cc1	none (no result: SR-BI uptake up, Lipid droplet, SR-BI DiI inh, AHR act, CR mimetic SO)
COc1ccc(NCc2nc3ccccc3n2C)cc1	AHR act 53
COc1ccc(NC(=O)N(C)C[C@H]2OCc3cn(nn3)CCCC(=O)N([C@H](C)CO)C[C@@H]2C)cc1	none (no result: SR-BI uptake up, Lipid droplet, SR-BI DiI inh, AHR act, CR mimetic SO)
O=C(NC1CC1)c1sc2cc(Cl)ccc2c1Cl	none (no result: Lipid droplet)
Cc1[nH]nc(-c2ccc(O)cc2O)c1-c1nc2ccccc2s1	AHR act 73
COc1ccc(C(=O)Nc2sc(C)c(-c3ccccc3)c2C#N)cc1OC	SR-BI DiI inh 85
COC(=O)[C@]12C[C@H](CC(=O)N3CCN(C(=O)C4CC4)CC3)C(=O)N(Cc3cccc4ccccc34)C1=C[C@H](COCc1ccccc1)O[C@@H]2C	none (no result: SR-BI uptake up, Lipid droplet, SR-BI DiI inh, AHR act, CR mimetic SO)
O=C(NC(=S)Nc1ccccc1N1CCCC1)c1ccc(F)cc1	AHR act 71
COc1cccc(Nc2nc(-c3sc(NC(=O)CC(C)C)nc3C)cs2)c1	SR-BI DiI inh 86, AHR act 51 (no result: Lipid droplet)
Cc1nn(-c2ccccc2)c2[nH]c(=O)c(CNc3ccc(N4CCOCC4)cc3)cc12	none (no result: Lipid droplet)
COc1ccc(C)cc1NC(=O)c1ccc(OCc2c(C)noc2C)cc1	SR-BI DiI inh 71 (no result: Lipid droplet)
COc1cc(-n2c(C)nc3cc(C(=O)N4CCCN(C(C)=O)CC4)ccc32)cc(OC)c1OC	none (no result: SR-BI uptake up, Lipid droplet, SR-BI DiI inh, AHR act, CR mimetic SO)
C=CCN1[C@H](C)COc2cc(N3CCCC3)ccc2S1(=O)=O	none (no result: SR-BI uptake up, Lipid droplet, SR-BI DiI inh, AHR act, CR mimetic SO)
COC(=O)C1=C(C)N(C)C(=NCc2ccc(C(F)(F)F)cc2)NC1c1cccc(F)c1 (configuration not stated)	none (no result: SR-BI uptake up, Lipid droplet, SR-BI DiI inh, AHR act, CR mimetic SO)
CCC(=O)N(Cc1ccco1)c1nc(C(=O)Nc2ccc(Cl)cc2)c(C)s1	AHR act 74
COc1ccc(CNC(=O)c2ccc(CNc3c(NC4CCCCC4)c(=O)c3=O)cc2)cc1	none

Bioassay records as filed in PubChem.
